This is a sample that favours compounds with a hit; in the whole collection about 2.3% have one here.
TRPC4 agonist = opens the mouse TRPC4 cation channel | Q9QUQ5 | HEK293 TRPC4beta/mu-opioid, Fluo4 calcium fluorescence; active compounds read high | B-score at 10 µM | actives 0.49% (n = 310,000) | AID 2237;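 active means B-score above 5 SD of library B-scores, and initial fluorescence ratio not above library mean plus 5 SD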;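 further: positive B-score marks a calcium rise read as TRPC4 activation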
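Technique: kinetic Fluo4 calcium fluorescence; Test system: TRPC4beta and mu-opioid receptor HEK293 stable cells; Measure: B-scored integrated calcium fluorescence ratio; Benchmarks: low control buffer alone, high control maximal DAMGO; Schedule: 45 min room-temperature Fluo4 loading, 110 s read.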
TRPC6 inhibitor = inhibitors of mouse TRPC6 channel | Q61143 | HEK293-TRPC6, membrane potential dye, ACh-evoked depolarization; active compounds read low | B-score at 10 µM | actives 1.1% (n = 310,000) | AID 2553;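 active means B-score under library mean minus 3 SD, initial fluorescence not abnormally high, positive integrated signal ratio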;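 further: B-score derived from integrated fluorescence ratio over the kinetic read; more negative B-score means stronger inhibition of depolarization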
TRPC6 activator = activators of mouse TRPC6 channel; HEK293-TRPC6 membrane potential dye fluorescence; active compounds read high; B-score at 10 µM; actives 0.13% (n = 310,000); AID 2550;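 active means B-score of the integrated fluorescence ratio above library mean plus 3 SD, and starting fluorescence ratio within library mean plus 5 SD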;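 further: higher score means more depolarization so channel activation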
TRPC4 inh = inhibitors of mouse TRPC4 channel; HEK293 TRPC4beta/mu-opioid, DAMGO-evoked Fluo4 calcium flux; active compounds read low; B-score at 10 µM; actives 0.39% (n = 300,000);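 active means B-score over 3 SD under the library average, no early fluorescence shift, positive overall ratio signal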
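Signal: kinetic Fluo4 fluorescence imaging of calcium influx. Material: stable TRPC4beta/mu-opioid receptor HEK293 cells. Probe or stimulus: DAMGO in two steps, submaximal then maximal.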
TRPC4 PAM = allosteric potentiators of mouse TRPC4 channel; AID 2227; Q9QUQ5; B-score at 10 µM; actives 0.42% (n = 310,000); HEK293 TRPC4beta/mu-opioid, DAMGO EC20, Fluo-4 Ca2+ flux; active compounds read high;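 active means B-score of calcium response area above 5 SD of library B-scores, with initial fluorescence ratio within 5 SD of library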;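 further: B-score of integrated fluorescence ratio over time as area under calcium response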
* hit, by the source's call; i = inactive.

SMILES	TRPC4 agonist	TRPC6 inhibitor	TRPC6 activator	TRPC4 inh	TRPC4 PAM
CCOC(=O)c1cc2c(=O)n3ccccc3nc2n(CC(C)C)c1=NC(=O)c1ccco1	i	i	i	i	i
CN(C)C1(CNC(=O)CC(NC(=O)c2ccccc2Cl)c2ccccc2)CCCCC1 (stereo not given)	44*	i	i	-7*	i
O=C(NCC(c1ccco1)N1CCCC1)c1sc2ccccc2c1Cl (stereo not given)	43*	i	i	i	i
CC1CCCN(C(=S)NC2CCCC2)C1 (stereo not given)	i	i	i	i	i
Cc1cc(C)n(C(=O)CNC(=O)c2cccc(Cl)c2)n1	i	i	i	i	i
CC(C)(C)OC(=O)N1CCC(c2cc(=O)n3[nH]cc(C(=O)Nc4ccc(F)c(Cl)c4)c3n2)CC1	i	i	i	i	i
CC1C(=O)N(Cc2ccccc2F)c2ccccc2N1C(=O)c1c(F)cccc1F (stereo not given)	i	i	i	i	10*
O=C(Nc1cccc2ncccc12)c1cccc(F)c1	i	i	i	i	i
COCCNc1c([N+](=O)[O-])c(=O)n(-c2ccccc2)c2ccccc12	i	i	i	i	i
CCOC(=O)C1(Cc2cccc(F)c2)CCN(Cc2cnn(CC)c2C)CC1	143*	i	i	i	i
COc1ncccc1-c1nnn(-c2ccc(F)cc2)n1	i	i	i	i	i
C=CCN(C)CC/C=C1\c2ccccc2CSc2ccccc21	i	i	i	-5*	i
c1ccc2c(c1)CN1CCCC1=N2	i	i	i	i	i
CCn1c(N2CCN(CC(=O)Nc3cccc(C)c3C)CC2)nc2ccccc21	147*	i	i	i	i
O=C(CSc1nnc2ccccn12)N1CCc2ccccc21	i	i	i	i	i
O=C(Cn1c(NCCCO)nc2ccccc21)c1ccc(Br)cc1	i	i	i	-7*	i
CC1(c2ccc(Cl)cc2Cl)OCC(Cn2ccnc2)O1 (stereo not given)	105*	i	i	i	i
CN(C)C(CNC(=S)Nc1cccc(Cl)c1)c1ccccc1 (stereo not given)	220*	i	i	i	i
CC1CN(CCOCCOc2ccccc2-c2ccccc2)CC(C)O1 (stereo not given)	63*	i	i	i	i
C/C(=N\OC(=O)c1c(-c2ccccc2Cl)noc1C)c1nccs1	i	i	i	i	i
O=C(Cc1ccc(Cl)cc1)NNC(=S)NC(=O)c1cccs1	107*	i	i	i	i
COC(=O)C1C(c2ccccc2)C(C(=O)N2CCN(C)CC2)C1c1ccccc1 (stereo not given)	64*	i	i	i	i
O=C(CC1S/C(=N\S(=O)(=O)c2ccccc2)N(c2ccccc2)C1=O)Nc1ccc(F)cc1 (stereo not given)	i	i	i	i	10*
O=[N+]([O-])c1ccccc1OCCCN1CCc2ccccc2C1	i	i	i	i	i
CC(C)C(=O)O/N=C(\N)c1ccc(Oc2ccc(Cl)cc2)c([N+](=O)[O-])c1	i	i	i	i	i
SMILES	TRPC4 agonist	TRPC6 inhibitor	TRPC6 activator	TRPC4 inh	TRPC4 PAM
O=C(c1cccc(-c2ccc(O)cc2)c1)N1CCN(c2ccc(F)cc2)CC1	i	i	i	i	i
OCC1(CCOc2ccccc2)CCN(Cc2nc3ccc(F)cc3[nH]2)CC1	i	i	i	i	i
O=C(NCc1ccco1)c1cnn2c1NC(c1ccc(Br)cc1)CC2C(F)(F)F (stereo not given)	i	i	i	i	13*
COC(=O)c1ccc(N2CN=C(c3ccc(C)cc3)NC2=S)cc1	i	i	i	i	i
CN(C)CCNc1oc(COc2cccc(Cl)c2)nc1C#N	i	i	i	i	i
CCCSc1nc(N)nc(-c2cccs2)c1C#N	i	i	i	-6*	i
COc1ccc(C(CNc2ncnc3sccc23)N(C)C)cc1OC (stereo not given)	45*	i	i	i	i
CCOc1ccccc1N(CC)C(=O)c1nn(C)c2c1CSc1ccccc1-2	i	i	i	-6*	i
Cc1c(C(=O)N2CCCC2)oc2c1-c1nn(CC(=O)NCCCN3CCCCC3)cc1CC2	i	i	i	i	11*
CN(C)CCn1c(=O)n(C2CCCCC2)c(=O)c2c3c(sc21)CCCCC3	i	i	i	i	i
Cc1cc(Br)ccc1OCCn1ccnc1	116*	i	i	i	i
Cc1ccn2c(CNCCCn3cccn3)c(C(=O)N3CCCCCC3)nc2c1	i	i	i	-7*	i
CC1CC(C)CN(CCCNC(=O)Cn2cccc2C(=O)c2ccccc2)C1 (stereo not given)	105*	i	i	i	i
CCOC(=O)CN1N=C(/C=C/c2ccccc2)CCC1=O	i	i	i	i	i
Cc1ccc(C)c(NC(=O)CCc2nnc3ccc(N4CCCCC4)nn23)c1	i	i	i	i	i
COc1ccc(C(=O)NNC2=Nc3cccc4cccc2c34)cc1	i	i	i	i	i
CCn1c(=N)n(CC(=O)c2ccc(Br)s2)c2ccccc21	i	i	i	-6*	i
CCCC(=O)N1CCCC(c2nc(-c3cccc(OC)c3)no2)C1 (stereo not given)	i	i	i	i	i
COc1cc(C(=O)N(CCc2ccccc2)C2=CC3CCC(C2)N3C)cc(OC)c1OC (stereo not given)	i	i	i	-7*	i
Cc1nn(C(=O)c2cccc([N+](=O)[O-])c2)c(C)c1Cl	i	i	i	i	i
Fc1ccccc1N1CCN(C(c2ccccn2)c2nnnn2C2CCCCC2)CC1 (stereo not given)	i	i	i	i	i
Cc1c(Cl)cccc1NC(=S)NCc1cccn1C	i	i	i	-6*	i
CCOc1ccc(-n2c(SCC(=O)O)nc3sc4c(c3c2=O)CCCC4)cc1	i	i	i	i	16*
CCOC(=O)C1(CCOc2ccccc2)CCN(Cc2cnc(C)s2)CC1	115*	i	i	i	i
COc1ccc2c(c1OC)C(=O)OC2C1c2c(cc3c(c2OC)OCO3)CCN1C (stereo not given)	i	i	i	i	i
Cc1ccc(NS(=O)(=O)c2ccc(C(=O)NCc3ccccn3)cc2)cc1	44*	i	i	i	i

Screening results (PubChem)
